Screening data as filed in PubChem.
Compounds with a hit are over-represented: about 3.7% of the library has one in this group of screens.
Kir21 block: inhibitors of mouse Kir2.1 inward-rectifier potassium channel; B-score at 10 µM; Inward rectifier potassium channel 2 (Mus musculus), P35561; AID 1672, 2009; HEK293-Kir2.1, FluxOR thallium flux fluorescence; stronger effect = lower value; hit rate 0.85% among 310,000;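 active means fluorescence ratio B-score at or below minus 3 SD of library scores, with starting-brightness B-score within 2 SD, cut at about -4.2 in these data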;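 further: channel flux triggered by added potassium and thallium sulfate stimulus; B-score of peak minus minimum fluorescence over baseline after thallium stimulus; more negative B-score means stronger Kir2.1 block with less thallium influx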
KCNK3 inh: human KCNK3 channel inhibitors, primary screen, CHO cells, FluxOR thallium flux, B-score. Potassium channel subfamily K member 3 (Homo sapiens), O14649. hit rate 0.84% among 340,000. FluxOR fluorescence; stronger effect = lower value. AID 602410, 2012. B-score at 10 µM;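 active means B-score under library mean minus 4 SD, starting fluorescence ratio at most library mean plus 5 SD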;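 further: more negative B-score means stronger inhibition of thallium flux through KCNK3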
hERG rescue: hERG rescue from dofetilide block, primary screen, cell-based, CHO-hERG, FluxOR thallium flux, dofetilide IC70. dofetilide IC70 present. Voltage-gated inwardly rectifying potassium channel KCNH2 (Homo sapiens), Q12809. hit rate 0.51% among 310,000. activation (rescue from dofetilide block), less the hit threshold, % at 10 µM. AID 1511, 2009;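 active means activation above the mean of controls blocked by dofetilide plus 5 SD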;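 further: thallium influx through hERG after potassium depolarization seen as dye fluorescence rise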
KCNQ1 block: inhibitors of human KCNQ1 channel, primary screen, cell-based, thallium flux, high-throughput; CHO-K1 KCNQ1, FluxOR thallium flux fluorescence; stronger effect = higher value; Potassium voltage-gated channel subfamily KQT member 1 (Homo sapiens), P51787; B-score at 10 µM; hit rate 1.3% among 310,000;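 active means compounds whose thallium flux B-score, printed positive for inhibition, exceeds three library SD while starting fluorescence stays within three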;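 further: channel opened by potassium depolarization with thallium stimulus after 20 min compound exposure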
KCNK9 block: KCNK9 potassium channel inhibitors, primary screen, HEK293 cells, thallium flux | FluxOR thallium flux fluorescence; stronger effect = lower value | Potassium channel subfamily K member 9 (Homo sapiens), Q9NPC2 | hit rate 1.2% among 310,000 | B-score at 10 µM;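 active means ratio B-score over 3 SD below the library mean, with starting fluorescence within 5 SD of its mean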;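 further: negative B-score means less thallium flux so channel inhibition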
Target sequence (Q9NPC2 whole entry, looked up): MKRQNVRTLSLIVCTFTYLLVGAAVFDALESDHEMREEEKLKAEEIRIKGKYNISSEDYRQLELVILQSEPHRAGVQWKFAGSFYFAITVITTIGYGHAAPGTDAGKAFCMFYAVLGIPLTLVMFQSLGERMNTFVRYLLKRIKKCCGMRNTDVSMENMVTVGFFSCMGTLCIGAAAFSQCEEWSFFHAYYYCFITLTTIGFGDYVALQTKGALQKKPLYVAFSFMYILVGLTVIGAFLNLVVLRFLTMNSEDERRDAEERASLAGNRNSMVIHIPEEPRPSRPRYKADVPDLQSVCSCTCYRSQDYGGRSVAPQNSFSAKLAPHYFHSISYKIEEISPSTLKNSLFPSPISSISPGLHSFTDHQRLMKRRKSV
KCNQ1 act: potentiators or activators of KCNQ1 channel, primary screen, cell-based, thallium flux, high-throughput; Potassium voltage-gated channel subfamily KQT member 1 (Homo sapiens), P51787; CHO-K1 KCNQ1, thallium flux FluxOR fluorescence; stronger effect = higher value; B-score at 10 µM; hit rate 0.35% among 310,000;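 active means fluorescence ratio B-score, a plate-corrected score, at least three library SD, with initial intensity B-score within 5 SD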
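Assay system: stable KCNQ1 CHO-K1 line; medium: assay buffer, equal DMSO in all wells; timing: 90 min dye loading and 20 min compound exposure, both at room temperature; technique: kinetic FluxOR thallium fluorescence, 10-s 1-Hz baseline, 110-s post-stimulus read; read-out basis: B score of baseline-normalized fluorescence ratio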
Hits are given with their value; - = inactive; . = no result given.

SMILES	Kir21 block	KCNK3 inh	hERG rescue	KCNQ1 block	KCNK9 block	KCNQ1 act
Cc1nc2c3cc(F)ccc3n(Cc3ccccc3F)c2s1	-	-	-	-	-8.04	-
O=[N+]([O-])c1ccc(N/N=C/c2sc(N3CCOCC3)nc2-c2ccccc2)c(S(=O)(=O)Nc2ccc(Cl)cc2)c1	-	-	-	11	-	-
COc1ccc(NC(=O)c2ccc3c(SCC(=O)O)c4c(nc3c2)CCCC4)cc1Cl	-	.	7.8	-	-	-
CN(c1ccccc1)S(=O)(=O)c1ccc(Cl)c(C(=O)Nc2nc3ccccc3[nH]2)c1	-	-	-	-	-7.09	-
CCN(CC)S(=O)(=O)c1cc(NC(=O)CSCc2c(C)noc2C)ccc1C	.	-10	.	.	.	.
COc1ccccc1NC(=O)Nc1ccc(-n2ccc(C(F)(F)F)n2)cc1	-	-	-	-	-7.8	-
CCCn1c2c(c(O)c(C(=O)Nc3nccs3)c1=O)CCCC2	-	-	-	-	-6.63	-
CCOC(=O)C1(Cc2ccc(OC)cc2)CCN(C(=O)c2cc(C)nn2C)CC1	-	-	-	-	-	-
CN(CC(=O)NCc1ccccc1)Cc1cccc(F)c1	-	-	-	-	-	-
O=S(=O)(Nc1cccc(CCc2ccccn2)c1)c1ccc(Cl)cc1	-9.2	-	-	-	-	-
Cc1ccc2c(c1)c1c3n2CCN(C(=O)CCl)C3CCC1 (centres undefined)	-8.8	-	-	-	-	-
NC(=O)c1cccc(N=Cc2cc(Cl)cc(Cl)c2O)c1	-	-	6.5	-	-	10
COc1ccc(CCC(C)Nc2cccc(F)c2)cc1 (centres undefined)	-	-	-	-	-6.6	-
Cc1ccc(C)c(N(C)C(=O)CCS(=O)(=O)c2cccc3nonc23)c1	-	-	-	-	-	-
O=C(Oc1cccc(NC(=O)c2ccco2)c1)c1ccc(Br)c(S(=O)(=O)N2CCCCC2)c1	-	-	-	-	-7.79	-
O=C(O)Cc1coc2ccc3ccccc3c12	-	-	-	-	-	-
COc1ccc2ccccc2c1-c1sc(Nc2ccccc2)n[n+]1-c1ccc(F)cc1	-5.6	-	-	7	-7.4	-
O=C(C=Cc1cccs1)c1ccccc1	.	-	.	.	.	.
COC1(OC)N=C(N)C2(C#N)C(c3ccc(F)cc3)C12C#N (centres undefined)	-	-	-	-	-	-
COCCn1c(COc2ccc(C)cc2)nc2ccccc21	-	-	-	-	-	-
CCOc1ccc(C(=O)Nc2cc(C)on2)cc1OCC	-	-	4.9	-	-	-
CC(C)c1cc(NCCN2CCOCC2)n2c(nc3ccccc32)c1C#N	.	-9.22	.	.	.	.
CCCCCC1(C(=O)OCC)CC(CSC(=N)N)OC1=O (centres undefined)	-	-	-	-	-	-
O=C(Nc1cccnc1)c1ccc2ccccc2c1O	-	-	-	-	-	-
O=C(O)c1cn(Cc2ccccc2Cl)c2ccc(S(=O)(=O)N3CCOCC3)cc2c1=O	-	-	-	-	-	-
SMILES	Kir21 block	KCNK3 inh	hERG rescue	KCNQ1 block	KCNK9 block	KCNQ1 act
COC(=O)C1=C(C)N(Cc2ccccc2)C(=NCCCCO)N[C@H]1CCc1ccccc1	-5.1	-	-	-	-	-
CC(C)(C)c1ccc(-c2nnc(SCC(=O)NC3CCS(=O)(=O)C3)n2N)cc1 (centres undefined)	-	-	-	-	-	-
CC(C)C[C@@H](CO)N1CCN(CC(C)C)CCC1=O	-	-	5.7	-	-	-
CCOC(=O)Cc1cn2c(=O)cc(CSCC(=O)Nc3ccc(C)c(C)c3)nc2s1	-	-	-	-	-	-
O=C(c1ccco1)N1CCN(C(=O)c2ccccc2OCc2ccc(Cl)cc2)CC1	-	-	-	-	-	-
Cc1nc2scc(-c3ccccc3)c2c(=O)n1N=C1C=CC(=O)C=C1	-6.8	.	-	-	-	-
